Source: PubChem
SR-BI DiI-HDL act – enhances SR-BI lipid uptake from DiI-HDL; actives 0.096% (n = 320,000); AID 504775; activation, % at 12.5 µM; CHO ldlA[mSR-BI] cells, DiI-HDL uptake fluorescence, 3 h; 100 = double the neutral-control signal;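 active = mean replicate activation of at least 60% and every replicate at or above 60%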;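 note: 0% = median plate neutral-control signal and 100% = twice that signal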
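Material: SR-BI-overexpressing, LDLR-lacking CHO cells; schedule: compound exposure 3 h, 37 °C; reagent: DiI-labelled HDL at 10 µg/mL final; technique: bottom-read fluorescence, 550/595 nm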
CAL PDZ FP-1 – inhibitors of human CAL PDZ peptide binding. inhibition, % at 24.9 µM. actives 0.92% (n = 300,000). purified CAL PDZ, TMR-peptide fluorescence polarization, 1 h. AID 602252. Q9HD26;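 active = mean inhibition of at least 30% with at least half of replicates also reaching 30%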;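 note: 0% = DMSO neutral control and 100% = excess unlabeled competitor peptide PRC23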
CAL PDZ FP-2 – inhibitors of human CAL PDZ peptide binding | actives 0.02% (n = 330,000) | Q9HD26 | AID 504414 | inhibition, % at 20 µM | purified CAL PDZ, TMR-peptide fluorescence polarization, 1 h;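 active = highest replicate inhibition of at least 40%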;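 note: plate controls were DMSO neutral control wells for no effect and unlabeled competitor peptide control wells for full effect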
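Assay system – tagged CAL PDZ protein CerCALP, purified · Timing – 1 h at RT · Compound – single point, 20 µM · Measured by – fluorescence polarization from S- and P-plane intensities, G-factor corrected · Evaluation – inhibition from polarization loss · Probe or stimulus – TMR reporter peptide T*-PRC34 · Buffer or medium – pH 7.4 phosphate-saline buffer, reducing agent, detergent, IgG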
ATG4B inhibitor – blocks human ATG4B protease cleavage of LC3 substrate; inhibition, % at 8.33 µM; ATG4B cleavage of LC3-PLA2, NBD-HPC fluorescence, 1 h; actives 0.51% (n = 340,000); AID 504462; in the data active = inhibition above about 40%
SR-BI HDL uptake – mouse SR-BI HDL lipid transfer inhibition | inhibition, % at 12.5 µM | Q61009 | actives 0.96% (n = 320,000) | ldlA[mSR-BI] CHO cells, DiI-HDL uptake fluorescence, 3 h | AID 488896;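 active = mean replicate inhibition of at least 70% and a set share of replicates each scoring 70 or more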;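 note: 0% = median of neutral control wells and 100% = median of positive control wells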
Target sequence (Q61009 whole entry, looked up): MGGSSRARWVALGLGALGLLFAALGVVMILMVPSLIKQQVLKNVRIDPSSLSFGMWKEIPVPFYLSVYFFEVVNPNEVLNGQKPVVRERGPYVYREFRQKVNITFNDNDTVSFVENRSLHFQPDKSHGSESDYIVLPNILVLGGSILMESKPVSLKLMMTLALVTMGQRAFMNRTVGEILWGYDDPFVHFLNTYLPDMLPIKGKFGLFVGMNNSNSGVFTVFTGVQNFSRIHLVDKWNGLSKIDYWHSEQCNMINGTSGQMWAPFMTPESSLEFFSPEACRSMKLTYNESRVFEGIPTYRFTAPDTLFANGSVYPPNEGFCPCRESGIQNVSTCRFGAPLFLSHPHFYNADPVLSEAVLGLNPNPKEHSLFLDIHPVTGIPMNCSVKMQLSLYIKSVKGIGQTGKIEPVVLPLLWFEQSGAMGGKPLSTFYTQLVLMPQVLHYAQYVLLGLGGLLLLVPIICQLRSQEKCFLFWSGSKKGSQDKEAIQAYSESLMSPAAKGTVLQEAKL
The depositor's hits bear a star; · = not tested or not shown; + = active, no number. Rows were chosen to be rich in hits. Some 2.3% of all compounds tested hit in one or more screens of this group.

SMILES | SR-BI DiI-HDL act | CAL PDZ FP-1 | CAL PDZ FP-2 | ATG4B inhibitor | SR-BI HDL uptake
COc1ccc(NC(=O)CCCN2C(=O)C(c3ccccc3)Oc3cccnc32)cc1OC (stereo not given) | -36.0 | 2.4 | -2.4 | -3.4 | 36.0
CNS(=O)(=O)c1cc(NC(=O)CCNC(=O)c2ccco2)ccc1C | 8.9 | -1.2 | -3.4 | -12.2 | -8.9
COc1ccc(-c2cc(C(F)(F)F)n3nc(C(=O)NCCCn4ccnc4)cc3n2)cc1 | -63.8 | -2.2 | -1.9 | -11.1 | 63.8
CCN1C(=O)/C(=C\c2cccs2)C(C(=O)OC)=C1C | -3.9 | -3.0 | -0.2 | 2.8 | 3.9
CCCCN(C)CCNC(=O)c1cc2c(-c3ccccc3F)nn(C)c2s1 | -35.2 | 42.8* | -3.7 | -2.1 | 35.2
Cc1nc(NC(=O)c2ccccc2)sc1-c1csc(NCCc2ccccc2)n1 | -76.2 | 1.0 | -0.6 | 27.7 | 76.2*
CCc1ccc(OCC(=O)N2CCc3ccccc32)cc1 | 9.1 | 37.8* | -0.8 | 1.2 | -9.1
Cc1nc2[nH]c(=S)[nH]c2c(=O)[nH]1 | -10.3 | · | -1.1 | -3.9 | 10.3
Cc1[nH]c2ccccc2c1/C=N/NC(N)=S | -86.2 | -8.7 | 0.8 | -9.2 | 86.2*
CCC(=O)OCOc1ccc(/C=C2/CCC(CN(C)C)C2=O)cc1 (stereo not given) | 3.1 | -6.2 | -0.6 | 1.8 | -3.1
O=S(=O)(NCc1cc(-c2ccc(Cl)cc2)no1)c1ccccc1 | 17.7 | -2.0 | -1.7 | -8.3 | -17.7
CCOc1ccc(CCNC(=O)CN2CCN(Cc3ccccc3C)C2=O)cc1OCC | -79.2 | -4.7 | -0.9 | -3.6 | 79.2*
N#C/C(=C\Nc1ccccc1O)c1nc2ccccc2o1 | -112.9 | -4.4 | -0.1 | 19.8 | 112.9*
Cc1ccc(C)c(S(=O)(=O)N2CCN(CC(=O)NC(C)c3ccccc3)CC2)c1 (stereo not given) | -17.1 | · | 0.2 | -5.9 | 17.1
NC(=O)C1CCN(C(=O)c2cc3c(s2)CCCCC3)CC1 | 7.1 | -7.5 | -0.1 | 16.3 | -7.1
Cc1nnsc1C(=O)N1CCCC(N2CCN(c3ccc(F)cc3)CC2)C1 (stereo not given) | 17.8 | 1.1 | -1.4 | -2.5 | -17.8
CC(C)(C)CC(=O)NCCCN1CCOCC1 | 12.3 | 36.9* | 3.8 | -5.7 | -12.3
CCN1C[C@@H]2[C@@H]3C(=O)N(Cc4ccccc4)C(=O)[C@@H]3[C@](C)(C1=O)N2C(=O)c1ccc(Cl)cc1 | 28.6 | 0.5 | -0.6 | -8.3 | -28.6
CCN(C(=O)c1ccc(NC(=O)Cc2ccccc2)cc1)c1ccccc1 | -28.0 | 48.1* | -1.1 | 4.8 | 28.0
O=C(/C=C/NNC(=O)c1ccccc1)c1ccc(Br)cc1 | -118.1 | 2.4 | -0.7 | -0.7 | 118.1*
CC1CCCN(C(=O)c2cn(-c3ccccc3)nc2-c2cccnc2)C1 (stereo not given) | -35.1 | -5.9 | -1.5 | 0.1 | 35.1
Cc1ccc(NC(=O)CSc2nc(N)cc(=O)[nH]2)cc1S(=O)(=O)N1CCCCC1 | 13.7 | -4.6 | -1.5 | -2.5 | -13.8
CC(C)CSc1nnc(N)s1 | -31.4 | 57.5* | -0.6 | -4.1 | 31.4
CCOc1ccc(/C=N/OCC(=O)Nc2cc(S(=O)(=O)N3CCOCC3)ccc2OC)cc1 | -46.1 | 46.7* | · | -3.4 | 46.1
O=c1cc2oc3cc(O)c(O)cc3c(-c3ccccc3[N+](=O)[O-])c-2cc1O | -89.6 | -0.7 | 0.6 | 6.0 | 89.6*
CCOc1ccc(NC(=O)CN(C)C(=O)CCNC(=O)c2ccc(Br)cc2)cc1OCC | -59.4 | -3.7 | -1.1 | 2.4 | 59.4
CCC(=O)N1CCN(c2ccccc2NC(=O)c2ccc(-c3cccc([N+](=O)[O-])c3)o2)CC1 | -75.7 | -2.0 | -2.1 | -17.9 | 75.7*
CN(Cc1nc(-c2cccs2)no1)CC1COCCO1 (stereo not given) | 23.4 | -0.4 | -3.1 | 13.1 | -23.4
COc1ccccc1-c1cc(C(=O)N/N=C/c2ccc(C)s2)c2ccccc2n1 | -77.1 | -0.2 | -0.9 | -16.6 | 77.1*
O=[N+]([O-])c1ccc2nc(-c3ccncc3)[nH]c2c1 | 9.0 | + | -2.2 | -5.7 | -9.0
